Legend:
[1] = system: SK-OV-3; assay: Antiproliferative activity against human SKOV3 cells assessed as reduction in cell viability incubated for 72 hrs by CellTiter-Blue fluorescence assay; details: SK-OV-3, 72 h
[2] = species: Sus scrofa; assay: Inhibition of porcine GSK3alpha/beta assessed as residual activity at 1 uM in presence of ATP by ADP-glo luminescent assay relative to control
Summary of the method: (§1)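 Porcine brain GSK3α/β, native and affinity-purified. Assayed by ADP-Glo luminescence with 10 μM ATP and 0.010 μg/μl GS-1 peptide substrate. Buffer A: 10 mM MgCl2, 1 mM EGTA, 1 mM DTT, 25 mM Tris-HCl pH 7.5, 50 μg/ml heparin. Compound tested at 10 or 1 μM. Result is % of maximal activity versus DMSO control, mean of n = 2.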

[3] = system: MIA PaCa-2; assay: Antiproliferative activity against human MIA PaCa-2 cells assessed as reduction in cell viability incubated for 72 hrs by CellTiter-Blue fluorescence assay; details: MIA PaCa-2, 72 h
[4] = molecular target: T1, Cyclin-dependent kinase 5/CDK5 activator 1 (Homo sapiens) (UniProt Q00535+Q15078); assay: Inhibition of human CDK5/p25 assessed as residual activity at 1 uM in presence of ATP by ADP-glo luminescent assay relative to control; assay type: protein-complex assay
T1 sequence (Q00535 whole entry): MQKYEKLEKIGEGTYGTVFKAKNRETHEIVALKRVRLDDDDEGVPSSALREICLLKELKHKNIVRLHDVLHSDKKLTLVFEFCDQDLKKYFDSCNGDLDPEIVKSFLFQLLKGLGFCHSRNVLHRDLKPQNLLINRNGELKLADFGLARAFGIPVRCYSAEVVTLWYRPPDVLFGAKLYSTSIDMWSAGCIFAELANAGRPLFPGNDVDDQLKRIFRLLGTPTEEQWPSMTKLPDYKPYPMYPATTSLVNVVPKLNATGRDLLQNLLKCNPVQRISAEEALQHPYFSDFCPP
T1 sequence (Q15078 99-307 partner limits assumed): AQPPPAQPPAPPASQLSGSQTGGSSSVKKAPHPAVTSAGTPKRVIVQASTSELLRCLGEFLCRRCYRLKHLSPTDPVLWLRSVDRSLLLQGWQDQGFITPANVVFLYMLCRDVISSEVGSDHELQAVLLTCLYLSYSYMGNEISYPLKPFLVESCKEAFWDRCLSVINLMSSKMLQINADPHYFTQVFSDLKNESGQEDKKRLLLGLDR
Summary of the method: (§2)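 Human kinases assayed by ADP-Glo luminescence with 10 μM ATP, compound at 10 or 1 μM. Activity is expressed as % of maximal activity relative to a DMSO control, mean n = 2.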

[5] = species: Sus scrofa; assay: Inhibition of porcine CK1delta/epsilon assessed as residual activity at 10 uM in presence of ATP by ADP-glo luminescent assay relative to control
[6] = system: Plasmodium falciparum; assay: Inhibition of Plasmodium falciparum GSK3 assessed as residual activity at 10 uM in presence of ATP by ADP-glo luminescent assay relative to control
Summary of the method: (§3)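 Recombinant P. falciparum GSK3, bacterially expressed, in buffer A (10 mM MgCl2, 1 mM EGTA, 1 mM DTT, 25 mM Tris-HCl pH 7.5, 50 μg/ml heparin). Substrate 0.010 μg/μl GS-1 peptide, 10 μM ATP, ADP-Glo luminescence. Compound at 10 or 1 μM; % residual activity vs DMSO control, mean n = 2.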

[7] = molecular target: T2, CDK2/Cyclin A2 (Homo sapiens) (UniProt P24941+P20248); assay: Inhibition of human CDK2/cyclin A assessed as residual activity at 10 uM in presence of ATP by ADP-glo luminescent assay relative to control; assay type: protein-complex assay
Summary of the method: as §2

[8] = system: NCI-N87; assay: Antiproliferative activity against human NCI-N87 cells assessed as reduction in cell viability incubated for 72 hrs by CellTiter-Blue fluorescence assay; details: NCI-N87, 72 h
[9] = system: Plasmodium falciparum; assay: Inhibition of Plasmodium falciparum GSK3 assessed as residual activity at 1 uM in presence of ATP by ADP-glo luminescent assay relative to control
Summary of the method: as §3

[10] = molecular target: T3, Glycogen synthase kinase-3 beta (Homo sapiens, UniProt P49841); assay: Inhibition of human GSK3beta assessed as residual activity at 10 uM in presence of ATP by ADP-glo luminescent assay relative to control
Summary of the method: as §2
Target sequence in this assay (P49841 whole entry, looked up): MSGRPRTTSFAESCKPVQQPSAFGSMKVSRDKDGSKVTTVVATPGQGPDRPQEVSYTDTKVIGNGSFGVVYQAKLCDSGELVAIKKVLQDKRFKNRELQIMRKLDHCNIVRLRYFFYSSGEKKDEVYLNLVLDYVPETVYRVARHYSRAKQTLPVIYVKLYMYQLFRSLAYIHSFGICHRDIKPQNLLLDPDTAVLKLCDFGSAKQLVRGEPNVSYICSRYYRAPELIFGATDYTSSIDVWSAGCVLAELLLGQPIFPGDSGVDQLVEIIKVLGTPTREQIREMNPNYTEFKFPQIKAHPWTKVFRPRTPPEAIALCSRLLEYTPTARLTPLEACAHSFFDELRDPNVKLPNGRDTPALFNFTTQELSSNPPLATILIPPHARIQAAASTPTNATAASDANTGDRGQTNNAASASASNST

[11] = molecular target: T2, CDK2/Cyclin A2 (Homo sapiens); assay: Inhibition of human CDK2/cyclin A assessed as residual activity at 1 uM in presence of ATP by ADP-glo luminescent assay relative to control; assay type: protein-complex assay
Summary of the method: as §2

[12] = system: K562; assay: Antiproliferative activity against human K562 cells assessed as reduction in cell viability incubated for 72 hrs by CellTiter-Blue resazurin fluorescence assay; details: K562, 72 h
[13] = system: Leishmania major; assay: Inhibition of Leishmania major CK1 assessed as residual activity at 1 uM in presence of ATP by ADP-glo luminescent assay relative to control
[14] = system: Leishmania major; assay: Inhibition of Leishmania major CK1 assessed as residual activity at 10 uM in presence of ATP by ADP-glo luminescent assay relative to control
[15] = molecular target: T4, CDK9/cyclin T1 (Homo sapiens) (UniProt O60563+P50750); assay: Inhibition of human CDK9/cyclin T assessed as residual activity at 10 uM in presence of ATP by ADP-glo luminescent assay relative to control; assay type: protein-complex assay
Summary of the method: as §2

[16] = species: Sus scrofa; assay: Inhibition of porcine CK1delta/epsilon assessed as residual activity at 1 uM in presence of ATP by ADP-glo luminescent assay relative to control
[17] = molecular target: T4, CDK9/cyclin T1 (Homo sapiens); assay: Inhibition of human CDK9/cyclin T assessed as residual activity at 1 uM in presence of ATP by ADP-glo luminescent assay relative to control; assay type: protein-complex assay
Summary of the method: as §2

[18] = molecular target: T3, Glycogen synthase kinase-3 beta; assay: Inhibition of human GSK3beta assessed as residual activity at 1 uM in presence of ATP by ADP-glo luminescent assay relative to control
Summary of the method: as §2
Target sequence in this assay (P49841 whole entry, looked up): as above

[19] = system: SK-BR-3; assay: Antiproliferative activity against human SK-BR-3 cells assessed as reduction in cell viability incubated for 72 hrs by CellTiter-Blue fluorescence assay; details: SK-BR-3, 72 h
[20] = species: Sus scrofa; assay: Inhibition of porcine GSK3alpha/beta assessed as residual activity at 10 uM in presence of ATP by ADP-glo luminescent assay relative to control
Summary of the method: as §1

[21] = molecular target: T1, Cyclin-dependent kinase 5/CDK5 activator 1 (Homo sapiens); assay: Inhibition of human CDK5/p25 assessed as residual activity at 10 uM in presence of ATP by ADP-glo luminescent assay relative to control; assay type: protein-complex assay
Summary of the method: as §2

[22] = molecular target: Cyclin-dependent kinase 5/CDK5 activator 1 (Homo sapiens, UniProt Q00535); assay: Inhibition of human CDK5/p25 in presence of ATP by ADP-glo luminescent assay; assay type: protein-complex assay
Sequence of Cyclin-dependent kinase 5/CDK5 activator 1 (Q00535 whole entry): as the sequence (Q00535 whole entry) above
Sequence of Cyclin-dependent kinase 5/CDK5 activator 1 (Q15078 whole entry, further chain): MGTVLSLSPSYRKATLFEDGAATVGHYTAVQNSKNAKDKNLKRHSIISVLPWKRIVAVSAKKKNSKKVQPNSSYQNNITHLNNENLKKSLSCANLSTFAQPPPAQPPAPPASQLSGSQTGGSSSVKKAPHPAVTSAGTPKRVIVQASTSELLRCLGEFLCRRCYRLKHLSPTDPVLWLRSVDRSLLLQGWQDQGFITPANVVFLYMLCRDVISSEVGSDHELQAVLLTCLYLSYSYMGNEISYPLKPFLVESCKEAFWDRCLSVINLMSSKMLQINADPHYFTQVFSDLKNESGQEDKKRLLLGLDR
Summary of the method: (§4)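 Human kinases tested over roughly 0.0003–10 μM by ADP-Glo luminescence with 10 μM ATP, in duplicate. IC50 is taken from dose-response curves.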

[23] = molecular target: CDK2/Cyclin A2 (Homo sapiens, UniProt P24941); assay: Inhibition of human CDK2/cyclin A in presence of ATP by ADP-glo luminescent assay; assay type: protein-complex assay
Summary of the method: as §4

[24] = molecular target: CDK9/cyclin T1 (Homo sapiens, UniProt P50750); assay: Inhibition of human CDK9/cyclin T in presence of ATP by ADP-glo luminescent assay; assay type: protein-complex assay
Sequence of CDK9/cyclin T1 (O60563 whole entry): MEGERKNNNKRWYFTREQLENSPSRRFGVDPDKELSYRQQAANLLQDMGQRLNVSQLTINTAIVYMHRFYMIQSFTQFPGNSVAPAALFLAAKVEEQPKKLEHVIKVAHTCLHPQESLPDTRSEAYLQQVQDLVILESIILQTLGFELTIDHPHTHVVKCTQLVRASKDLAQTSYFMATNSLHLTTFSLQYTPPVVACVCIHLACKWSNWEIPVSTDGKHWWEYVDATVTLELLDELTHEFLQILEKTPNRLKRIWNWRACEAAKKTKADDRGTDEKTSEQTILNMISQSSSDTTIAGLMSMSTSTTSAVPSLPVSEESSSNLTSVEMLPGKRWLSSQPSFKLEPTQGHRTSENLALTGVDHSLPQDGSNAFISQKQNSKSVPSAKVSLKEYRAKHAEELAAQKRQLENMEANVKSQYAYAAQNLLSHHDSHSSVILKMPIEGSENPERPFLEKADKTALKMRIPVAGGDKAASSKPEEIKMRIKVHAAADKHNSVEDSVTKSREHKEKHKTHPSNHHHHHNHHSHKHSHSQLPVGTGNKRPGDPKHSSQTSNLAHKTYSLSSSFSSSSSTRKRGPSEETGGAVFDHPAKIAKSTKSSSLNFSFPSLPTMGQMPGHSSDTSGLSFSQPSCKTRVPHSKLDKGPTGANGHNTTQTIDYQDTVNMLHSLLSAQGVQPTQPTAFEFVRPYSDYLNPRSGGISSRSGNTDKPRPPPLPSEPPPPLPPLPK
Sequence of CDK9/cyclin T1 (P50750 whole entry): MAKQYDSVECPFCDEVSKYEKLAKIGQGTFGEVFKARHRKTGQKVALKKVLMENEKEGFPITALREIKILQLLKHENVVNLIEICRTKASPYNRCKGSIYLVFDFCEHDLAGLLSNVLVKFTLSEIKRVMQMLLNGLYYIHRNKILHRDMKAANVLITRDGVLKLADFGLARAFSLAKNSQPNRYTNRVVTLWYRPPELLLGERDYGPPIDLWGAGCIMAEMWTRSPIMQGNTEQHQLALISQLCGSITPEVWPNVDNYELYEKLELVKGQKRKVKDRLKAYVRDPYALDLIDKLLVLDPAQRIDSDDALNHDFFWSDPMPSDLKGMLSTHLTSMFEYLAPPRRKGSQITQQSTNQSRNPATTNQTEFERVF
Summary of the method: as §4

[25] = system: PC-3; assay: Antiproliferative activity against human PC-3 cells assessed as reduction in cell viability incubated for 72 hrs by CellTiter-Blue fluorescence assay; details: PC-3, 72 h
[26] = system: HCT-116; assay: Antiproliferative activity against human HCT-116 cells assessed as reduction in cell viability incubated for 72 hrs by CellTiter-Blue fluorescence assay; details: HCT-116, 72 h
[27] = molecular target: T3, Glycogen synthase kinase-3 beta; assay: Inhibition of human GSK3beta in presence of ATP by ADP-glo luminescent assay
Summary of the method: as §4
Target sequence in this assay (P49841 whole entry): as the sequence (P49841 whole entry, looked up) above

CN1CC=C(c2c(O)cc(O)c3c(=O)cc(-c4ccc(Sc5ccc(C(=O)O)cn5)cc4)oc23)CC1
IC50 [1]: > 10000 nM

CN1CC[C@H](c2c(O)cc(O)c3c(=O)cc(-c4ccccc4Cl)oc23)[C@H](O)C1 [ALVOCIDIB]
Activity [2]: 70%
IC50 [3]: 320 nM
Activity [4]: 36%
Activity [5]: 78%
Activity [6]: 70%
Activity [7]: 11%
IC50 [8]: 111 nM
IC50 [1]: 220 nM
Activity [9]: > 100%
Activity [10]: 10%
Activity [11]: 26%
IC50 [12]: 125 nM
Activity [13]: > 100%
Activity [14]: 61%
Activity [15]: 1%
Activity [16]: > 100%
Activity [17]: 5%
Activity [18]: 50%
IC50 [19]: 75 nM
Activity [20]: 16%
Activity [21]: 13%

CN1CC=C(c2c(O)cc(O)c3c(=O)cc(-c4ccc(SCCC(=O)NO)cc4)oc23)CC1
IC50 [1]: > 10000 nM

CN1CC=C(c2c(O)cc(O)c3c(=O)cc(-c4ccc(Sc5nc(-c6ccccc6)c[nH]5)cc4)oc23)CC1
Activity [2]: 53%
IC50 [22]: 195 nM
IC50 [3]: 448 nM
Activity [4]: 10%
Activity [5]: 43%
IC50 [23]: 469 nM
Activity [6]: > 100%
IC50 [24]: 9 nM
Activity [7]: 14%
IC50 [8]: 4800 nM
IC50 [1]: 295 nM
Activity [9]: > 100%
Activity [10]: 6%
Activity [11]: 33%
IC50 [12]: 300 nM
Activity [13]: 88%
IC50 [25]: 243 nM
Activity [14]: 54%
IC50 [26]: 173 nM
Activity [15]: 0%
Activity [16]: 78%
Activity [17]: 2%
Activity [18]: 25%
IC50 [19]: 352 nM
IC50 [27]: 356 nM
Activity [20]: 11%
Activity [21]: 5%

CC(=O)OC[C@@H]1O[C@@H](Sc2ccc(-c3cc(=O)c4c(O)cc(O)c(C5=CCN(C)CC5)c4o3)cc2)[C@@H](OC(C)=O)[C@H](OC(C)=O)[C@H]1OC(C)=O
IC50 [1]: > 10000 nM

CN1CC=C(c2c(O)cc(O)c3c(=O)cc(-c4ccc(Sc5nc6ccccc6[nH]5)cc4Cl)oc23)CC1
Activity [2]: 43%
IC50 [22]: 550 nM
IC50 [3]: 361 nM
Activity [4]: 42%
Activity [5]: 48%
IC50 [23]: 1560 nM
Activity [6]: 64%
IC50 [24]: 15 nM
Activity [7]: 22%
IC50 [8]: 12 nM
IC50 [1]: 333 nM
Activity [9]: > 100%
Activity [10]: 4%
Activity [11]: 46%
IC50 [12]: 36 nM
Activity [13]: 81%
IC50 [25]: 326 nM
Activity [14]: 35%
IC50 [26]: 170 nM
Activity [15]: 3%
Activity [16]: 86%
Activity [17]: 2%
Activity [18]: 14%
IC50 [19]: 66.6 nM
IC50 [27]: 216 nM
Activity [20]: 4%
Activity [21]: 14%

CN1CC=C(c2c(O)cc(O)c3c(=O)cc(-c4ccc(Sc5ncccn5)cc4Cl)oc23)CC1
IC50 [1]: > 10000 nM

CC(=O)OC[C@@H]1O[C@@H](Sc2ccc(-c3cc(=O)c4c(O)cc(O)c(C5=CCN(C)CC5)c4o3)c(Cl)c2)[C@@H](OC(C)=O)C(OC(C)=O)C1OC(C)=O (single isomer, unassigned)
IC50 [1]: 2330 nM

COC(=O)[C@@H](CSc1ccc(-c2cc(=O)c3c(O)cc(O)c(C4=CCN(C)CC4)c3o2)cc1)NC(=O)OC(C)(C)C
IC50 [1]: 7790 nM

CN1CC=C(c2c(O)cc(O)c3c(=O)cc(-c4ccc(Sc5ccc(C(=O)NO)cn5)cc4)oc23)CC1
IC50 [1]: > 10000 nM

CN1CC=C(c2c(O)cc(O)c3c(=O)cc(-c4ccc(Sc5ncccn5)cc4)oc23)CC1
IC50 [1]: > 10000 nM

COc1ccc2[nH]c(Sc3ccc(-c4cc(=O)c5c(O)cc(O)c(C6=CCN(C)CC6)c5o4)cc3)nc2c1
IC50 [1]: 1200 nM

CC(=O)OC[C@@H]1O[C@@H](Sc2ccc(-c3cc(=O)c4c(O)cc(O)c(C5=CCN(C)CC5)c4o3)cc2)[C@@H](OC(C)=O)[C@H](OC(C)=O)[C@@H]1OC(C)=O
IC50 [1]: 2870 nM

COC(=O)[C@H](CO)NC(=O)[C@H](CSc1ccc(-c2cc(=O)c3c(O)cc(O)c(C4=CCN(C)CC4)c3o2)cc1)NC(=O)OCc1ccccc1
IC50 [1]: 4300 nM

CN1CC=C(c2c(O)cc(O)c3c(=O)cc(-c4ccc(S[C@@H]5O[C@@H](CO)C(O)C(O)[C@@H]5O)cc4)oc23)CC1 (single isomer, unassigned)
IC50 [1]: > 10000 nM

CN1CC=C(c2c(O)cc(O)c3c(=O)cc(-c4ccc(SCCC(=O)NOC5CCCCO5)cc4)oc23)CC1 (configuration not stated)
IC50 [1]: 6850 nM

CN1CC=C(c2c(O)cc(O)c3c(=O)cc(-c4ccc(Nc5ccccc5)cc4)oc23)CC1
IC50 [1]: 1200 nM

CN1CC=C(c2c(O)cc(O)c3c(=O)cc(-c4ccc(Sc5nc6ccccc6o5)cc4)oc23)CC1
IC50 [1]: 2000 nM

CC(=O)N[C@H](CSc1ccc(-c2cc(=O)c3c(O)cc(O)c(C4=CCN(C)CC4)c3o2)cc1)C(=O)O
IC50 [1]: > 10000 nM

CN1CC=C(c2c(O)cc(O)c3c(=O)cc(-c4ccc(Sc5ccc6ccccc6n5)cc4)oc23)CC1
IC50 [1]: 3800 nM
